Compounds with a hit are over-represented: about 4.8% of the library has one in this group of screens.
PAFAH2 FP inh = PAFAH2 enzyme inhibitors, primary screen, biochemical, fluorescence polarization, human | Platelet-activating factor acetylhydrolase 2, cytoplasmic (Homo sapiens), Q99487 | recombinant PAFAH2, FP-rhodamine activity probe | inhibition, % at 3.39 µM | actives 0.99% (n = 340,000) | AID 492956, 2010;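 active = inhibition above the mean over all tested compounds plus 3 SD, cut at about 30% in these data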;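 note: inhibitors block probe labeling of enzyme so polarization drops; 0% = enzyme with DMSO and 100% = wells lacking PAFAH2 protein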
PAFAH1B3 inh = PAFAH1B3 enzyme inhibitors, primary screen, biochemical, fluorescence polarization, human; recombinant PAFAH1B3, FP-rhodamine probe; inhibition, % at 3.39 µM; actives 0.28% (n = 340,000); AID 492972, 2010;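 active = inhibition above the screen-wide average of all tested compounds plus 3 SD, cut at about 25% in these data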;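 note: 0% = enzyme with DMSO only and 100% = wells lacking PAFAH1B3 protein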
pPAFAH FP inh = pPAFAH enzyme inhibitors, primary screen, biochemical, fluorescence polarization, human; actives 1.5% (n = 330,000); inhibition, % at 3.39 µM; recombinant pPAFAH, FP-rhodamine probe fluorescence polarization; AID 463082, 2010;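 active = inhibition above the mean inhibition across the screen plus 3 SD, cut at about 25% in these data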;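 note: inhibitors block binding of the rhodamine activity-based probe so polarization drops; 0% = enzyme with DMSO and 100% = wells lacking pPAFAH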
Target sequence (Q13093 whole entry, looked up): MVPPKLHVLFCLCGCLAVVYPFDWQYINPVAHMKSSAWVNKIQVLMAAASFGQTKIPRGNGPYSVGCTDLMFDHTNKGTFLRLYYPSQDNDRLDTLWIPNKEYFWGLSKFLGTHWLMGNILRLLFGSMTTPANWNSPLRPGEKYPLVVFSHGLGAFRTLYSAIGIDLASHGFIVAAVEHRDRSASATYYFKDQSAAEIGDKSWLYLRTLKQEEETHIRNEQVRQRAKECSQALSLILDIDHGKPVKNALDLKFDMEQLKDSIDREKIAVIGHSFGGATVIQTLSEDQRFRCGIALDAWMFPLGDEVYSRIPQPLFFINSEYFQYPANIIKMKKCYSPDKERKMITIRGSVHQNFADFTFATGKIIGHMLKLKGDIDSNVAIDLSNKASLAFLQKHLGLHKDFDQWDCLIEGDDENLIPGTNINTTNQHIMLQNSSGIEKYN
PAFAH1B2 FP inh = PAFAH1B2 enzyme inhibitors, primary screen, biochemical, fluorescence polarization, human; actives 1.2% (n = 340,000); Platelet-activating factor acetylhydrolase IB subunit alpha2 (Homo sapiens), P68402; inhibition, % at 3.39 µM; recombinant PAFAH1B2, FP-rhodamine activity probe; AID 492953, 2010;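 active = inhibition above the mean of all tested compounds plus 3 SD, cut at about 24% in these data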;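 note: 0% = enzyme with DMSO and 100% = wells lacking PAFAH1B2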
UCH37 inh = inhibitors of human UCH37 deubiquitinase, primary screen, biochemical, Ub-AMC cleavage, fluorescence. purified proteasome/UCH37. inhibition, % (test concentration not listed). actives 0.33% (n = 330,000). AID 588478, 2011;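 active = mean inhibition over replicate wells above about 20%, limit read from the data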;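 note: 0% = compound-free wells with enzyme and 100% = wells lacking proteasome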
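Material: human UCH37 enzyme supplied as purified proteasome complex / Amount: 0.15 nM proteasome as dispensed / Buffer or medium: pH 7.4 Tris-HCl (50 mM) with ovalbumin, ATP-MgCl2, DTT / Times: preincubation 30 min, reaction 25 min, room temperature / Technique: AMC fluorescence from Ub-AMC cleavage, excitation 355 nm, emission 460 nm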
NR3A LBD binder = binders of NR3A ligand-binding domain, primary screen, biophysical, differential scanning fluorimetry, uHTS; Glutamate receptor ionotropic, NMDA 3A (GRIN3A) ligand-binding domain; NR3A LBD differential scanning fluorimetry, Tm shift; 0% = protein alone, 100% = glycine-bound protein; Tm shift relative to glycine control, % at 25 µM; actives 2.5% (n = 340,000); AID 1259313, 2017;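 active = melting temperature shift of at least 10% of the positive control shift, at one fixed dose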
pPAFAH confirm = pPAFAH (PLA2G7) enzyme inhibitors, confirmation, biochemical, fluorescence polarization, human. shares compounds with pPAFAH FP inh. recombinant pPAFAH, FP-Rh probe fluorescence polarization. inhibition, % at 3.39 µM. actives 72% (n = 2,300);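 active = mean inhibition of the triplicate above the hit cutoff set for the earlier primary screen, cut at about 25% in these data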;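 note: 0% = enzyme with DMSO and 100% = wells lacking pPAFAH enzyme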
Active calls of the source: *; / = no result given.

SMILES	PAFAH2 FP inh	PAFAH1B3 inh	pPAFAH FP inh	PAFAH1B2 FP inh	UCH37 inh	NR3A LBD binder	pPAFAH confirm
CC1(C)CC(=O)CC(=NNC(=O)COc2ccc(Cl)cc2Cl)C1	/	/	/	/	0	/	/
O=C(O)CC1S/C(=N/N=CC2CC=CCC2)NC1=O (centres undefined)	/	/	/	/	6	/	/
Cc1cc(NS(=O)(=O)c2ccc(Nc3nc(-c4sc(N)nc4C)cs3)cc2)no1	79*	55*	46*	36*	/	-2	42*
Cc1nc(C)c(C(=O)NN=Cc2ccco2)s1	/	/	/	/	5	/	/
CC(Cc1ccc(O)c(O)c1)C(C)Cc1ccc(O)c(O)c1 (centres undefined)	/	/	70*	/	5	24*	79*
CC(C)(C)c1cc(C(=O)N/N=C/c2ccc(-c3ccccc3[N+](=O)[O-])o2)n[nH]1	9	5	58*	5	/	-7	9
C=CCn1c(N/N=C/c2ccc(O)cc2)nc2ccccc2c1=O	4	1	35*	5	/	12*	9
N#Cc1ccc(Oc2ccc(C=NO)cn2)cc1	/	/	/	/	5	/	/
COc1cc(/C=N/Nc2nc3ccccc3s2)cc([N+](=O)[O-])c1O	24	9	43*	14	/	-5	47*
O=C(Cn1ccc(C(F)(F)F)n1)NN=Cc1ccc(N2CCOCC2)cc1	/	/	/	/	-185	/	/
Cc1csc(SCC(=O)Nc2ccccn2)n1	-3	-4	1	-3	3	3	/
O=C1NN(c2ccccc2)C(=O)/C1=C/c1ccc(Sc2cccc3ccccc23)o1	21	9	43*	7	8	-5	36*
O=C(Nc1cc(S(=O)(=O)N2CCOCC2)ccc1O)c1ccc(NS(=O)(=O)c2ccc(Cl)s2)cc1	2	-4	45*	7	4	19*	45*
CCC1=[N+]([O-])C(C)(C(C)=NO)N(O)C1(C)C (centres undefined)	/	/	/	/	6	/	/
COc1ccc2[nH]c(O)c(N=NC(=O)c3ccc(NS(=O)(=O)c4cccs4)cc3)c2c1	23	32*	44*	21	7	2	39*
O=C(Nc1ccc(-c2csnn2)cc1)C1CC1	-8	7	-2	3	2	-15	/
Cc1c(Cl)cccc1-c1ccc(C=Nn2cnnc2)o1	/	/	/	/	-3	/	/
CC1=C(C(=O)OCCCBr)C(c2ccc3c(c2)OCO3)NC(=O)N1 (centres undefined)	4	-1	43*	-5	2	-1	6
NS(=O)(=O)c1cccc(NS(=O)(=O)c2ccc(/C=C/C(=O)OCC(=O)c3ccc(Br)cc3)cc2)c1	2	2	6	2	0	-1	/
COc1ccc(-c2nn(-c3ccccc3)cc2C=NNS(=O)(=O)c2ccccc2)cc1	/	/	/	/	5	/	/
O=C(Cn1c(-c2ccccn2)nc2ccccc21)NN=Cc1ccccn1	/	/	/	/	3	/	/
Oc1ccc(-c2cn3c(n2)SCC3)cc1O	23	12	56*	5	9	0	21
Cc1cc(/C=C2/SC(=S)N(c3cccc(Cl)c3)C2=O)c(C)n1-c1cccnc1	9	-6	39*	2	6	3	37*
COc1cc(OC)cc(C(=O)N[C@H](C(=O)OCC(=O)Nc2ccc(C)cc2C)C(C)C)c1	-4	3	-2	1	2	-1	/
CC(/C=N/NC(=O)c1cccs1)=C\c1ccco1	5	9	14	2	/	3	/
CC1=Nc2nc(N3CCCCC3)c(C#N)c3c4c(nc(c23)N1)N(c1ccc(C(C)C)cc1)C(=O)C4	10	11	63*	6	-7	0	29*

Screening results (PubChem)
